In general, viability refers to a read-out of living cells in per cent, often relative to untreated cells. For orientation: inhibition means the relative decrease from the control value, in per cent.

Drawing on PubChem BioAssay, this text covers viability, differential viability (reversal) and inhibition for 18 compounds.

Active and inactive are the calls of the source.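 How the source made its calls, unless noted: active means viability loss from added drug above about 55%, and viability with drug at most 40%, in both replicates (limit read from the data, passing the limit was not always enough); inconclusive means both conditions met in only one replicate; inactive means neither replicate meets both conditions.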

Experiment [1] in a line: reduced viability of SK-BR-3 breast cancer cells – cell-based, 24 h, human, pilot screen (AID 572;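 active means viability at or below 10% of carrier control in both of two separate runs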;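 further: compound exposure lasted between 18 and 24 h rather than exactly 24 h; 100% = carrier-treated control wells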). Particulars: SK-BR-3 viability, CellTiter-Glo luminescence, at 10 µM, stronger effect = lower value.
The nature of experiment [2]: HUVEC growth inhibition – cell-based, human, primary screen (AID 575;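 active means viability at or below 30% in both replicate assays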;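 further: 100% = median of untreated cell wells with 0.1% DMSO on each plate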). Particulars: HUVEC proliferation, CellTiter-Glo luminescence, 72 h; at 10 µM; stronger effect = lower value. In a few lines:
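Test system: HUVEC primary cells. Quantity: 1250 endothelial cells in each well. Dosing: single-point 10 µM, DMSO 0.1% final. Incubation: 72 h treatment at 37 °C. Measured by: CTG luminescence. Control set: DMSO cell controls and MePR drug controls. Plate: collagen-coated 384-well format.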
A general note: In ATP-based viability assays light output follows the ATP content of the culture.

A short description of experiment [3]: H69AR cell proliferation blockers – human, duplicate replicates, primary screen (AID 580;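 active means viability at or under a set limit in both replicates, limit being median viability minus 3 SD, cut at about 48% in these data, passing the limit was not always enough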;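 further: 100% = mean luminescence of untreated wells and 0% = no signal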). Particulars: H69AR lung tumor cells viability, ATP luminescence, 72 h; at 10 µM; stronger effect = lower value.
Experiment [4] can be described thus: MRP1 drug-resistance reversers in H69AR cells – cell-based, doxorubicin co-treatment, pilot screen (AID 601). As to conditions: CellTiter-Glo, 72 h, at 10 µM; for differential viability (reversal): stronger effect = higher value.
Experiment [5] in a line: yeast transport mutant growth inhibition pilot in 384-well plates, post-Golgi transport modulator project (AID 636; in the data active means inhibition above about 31%). As to conditions: absorbance 615 nm, about 18 h, stronger effect = higher value.
A short description of experiment [6]: growth suppression of yeast trafficking mutant, preliminary HTS, modulators of trafficking downstream of Golgi apparatus project, 1536-format plate, OD 615 nm (AID 637; in the data active means inhibition above about 30%). Particulars: yeast transport mutant growth, absorbance 615 nm, 18 h; stronger effect = higher value.
Setting [7] is: H69AR cells + 2 uM doxorubicin, measured here: viability with 2 uM doxorubicin, stronger effect = lower value.
Where [8] appears, read: H69AR cells, compound alone cytotoxicity.

For `CCN(CC)C(=O)CSC1=C(C#N)C(c2ccco2)C(C(=O)OCCOC)=C(C)N1` (centres undefined), the viability in experiment [1] is 116% (inactive); in experiment [2], 101% (inactive); in experiment [3], 78% (inactive); in experiment [4] (setting [7]) it was 71.6%; in experiment [4] (setting [8]), 78%. Besides, in experiment [4] (H69AR cells + 2 uM doxorubicin), the differential viability (reversal) is 6.37% (inactive). Further, the inhibition in experiment [5] was -6.16% (inactive); in experiment [6] it was 2.58% (inactive).
Regarding `Cc1cccc(NC(=O)c2cc(NC(=O)c3ccco3)ccc2Cl)n1`, the viability in experiment [1] is 101% (inactive); in experiment [2], 77.2% (inactive); in experiment [3], 95.4% (inactive); in experiment [4] (setting [7]), 95.3%; in experiment [4] (setting [8]), 95.4%. Moreover, the differential viability (reversal) in experiment [4] (H69AR cells + 2 uM doxorubicin) is 0.16% (inactive). Also, the inhibition was -1.56% (inactive) in experiment [5] and 7.21% (inactive) in experiment [6].
For the compound `COc1ccc(CNCC(=O)Nc2cc(C)nn2-c2nc(C)cc(C)n2)cc1OC`, the viability in experiment [1] was 98% (inactive); in experiment [2] it was 51.1% (inactive); in experiment [3] it was 11.9% (active); in experiment [4] (setting [7]), 70.1%; in experiment [4] (setting [8]), 11.9%. The differential viability (reversal) in experiment [4] (H69AR cells + 2 uM doxorubicin) is -58.3% (inactive). In addition, the results for the inhibition in experiment [5] and in experiment [6] were -2.99% (inactive) and 1.15% (inactive), respectively.
Turning to `CCOC(=O)C1=C(N)OC2=C(C(=O)CC(C)(C)C2)C1c1ccco1` (centres undefined), the viability in experiment [1] is 90% (inactive); in experiment [2], 97.3% (inactive); in experiment [3], 87.8% (inactive); in experiment [4] (setting [7]) it was 84%; in experiment [4] (setting [8]), 87.8%. Also, the differential viability (reversal) in experiment [4] (H69AR cells + 2 uM doxorubicin) was 3.79% (inactive). In addition, the inhibition is 1.04% (inactive) in experiment [5] and 3.28% (inactive) in experiment [6].
For `Cc1nc2cc(NC(=O)N3c4ccccc4CC3C)ccc2o1` (centres undefined), the viability in experiment [1] is 91% (inactive); in experiment [2] it was 96.2% (inactive); in experiment [3], 86.3% (inactive); in experiment [4] (setting [7]), 78.2%; in experiment [4] (setting [8]), 86.3%. Moreover, in experiment [4] (H69AR cells + 2 uM doxorubicin), the differential viability (reversal) was 8.09% (inactive). Also, the inhibition in experiment [5] is -5.6% (inactive); in experiment [6], -13.4% (inactive).
With `Cc1cc(C(=O)COC(=O)c2n[nH]c3ccccc23)c(C)n1C`, the viability in experiment [1] is 83% (inactive); in experiment [2] it was 90.4% (inactive); in experiment [3], 88.6% (inactive); in experiment [4] (setting [7]) it was 82.6%; in experiment [4] (setting [8]), 88.6%. Further, in experiment [4] (H69AR cells + 2 uM doxorubicin), the differential viability (reversal) is 5.96% (inactive). Further, the values for the inhibition in experiment [5] and in experiment [6] were -9.18% (inactive) and -4% (inactive), respectively.
`Cc1ccc(S(=O)(=O)N2CCN(C(=O)CSC3CCCC3)CC2)c(C)c1`: the viability in experiment [1] is 74% (inactive); in experiment [2], 87.4% (inactive); in experiment [3], 81.6% (inactive); in experiment [4] (setting [7]), 88.8%; in experiment [4] (setting [8]), 81.6%. Moreover, the differential viability (reversal) in experiment [4] (H69AR cells + 2 uM doxorubicin) is -7.29% (inactive). Besides, the inhibition in experiment [5] was -9.59% (inactive); in experiment [6], -5.32% (inactive).
Consider `COc1ccc(-c2noc(CCCOc3ccccc3)n2)cc1OC`, for which the viability in experiment [1] was 78% (inactive); in experiment [2], 103% (inactive); in experiment [3], 93.7% (inactive); in experiment [4] (setting [7]), 101%; in experiment [4] (setting [8]), 93.7%. In addition, in experiment [4] (H69AR cells + 2 uM doxorubicin), the differential viability (reversal) is -7.4% (inactive). The inhibition was -1.92% (inactive) in experiment [5] and 4.91% (inactive) in experiment [6].
On to `Cc1cc(C)nc(SC2=CS(=O)(=O)c3ccccc32)n1`, for which the viability in experiment [1] was 102% (inactive); in experiment [2], 73.5% (inactive); in experiment [3] it was 14.8% (active); in experiment [4] (setting [7]), 22.3%; in experiment [4] (setting [8]), 14.8%. Further, the differential viability (reversal) in experiment [4] (H69AR cells + 2 uM doxorubicin) is -7.5% (inactive). Also, the inhibition in experiment [5] is -1.2% (inactive); in experiment [6], -1.27% (inactive).
In the case of `O=C(Nc1ccccc1C(=O)O)c1cccc(NC(=O)c2ccc(Br)o2)c1`, the viability in experiment [1] was 91% (inactive); in experiment [2], 80% (inactive); in experiment [3], 102% (inactive); in experiment [4] (setting [7]), 94.4%; in experiment [4] (setting [8]) it was 102%. Besides, in experiment [4] (H69AR cells + 2 uM doxorubicin), the differential viability (reversal) is 7.51% (inactive). Further, the inhibition in experiment [5] was -10.8% (inactive); in experiment [6], -1.82% (inactive).
In the case of `COc1ccccc1-c1noc(-c2ccco2)n1`, the viability in experiment [1] was 102% (inactive); in experiment [2] it was 91% (inactive); in experiment [3], 90.7% (inactive); in experiment [4] (setting [7]), 93.5%; in experiment [4] (setting [8]), 90.7%. Also, in experiment [4] (H69AR cells + 2 uM doxorubicin), the differential viability (reversal) was -2.78% (inactive). The inhibition was 0% (inactive) in experiment [5] and -3.55% (inactive) in experiment [6].
Turning to `COc1ccc(C(O)C(CN2CCOCC2)c2ccccc2)cc1F` (centres undefined), the viability in experiment [1] is 107% (inactive); in experiment [2] it was 109% (inactive); in experiment [3], 103% (inactive); in experiment [4] (setting [7]), 97.8%; in experiment [4] (setting [8]), 103%. In experiment [4] (H69AR cells + 2 uM doxorubicin), the differential viability (reversal) was 4.89% (inactive). Moreover, the inhibition in experiment [5] was -0.26% (inactive); in experiment [6], 1.64% (inactive).
With `O=C(COC(=O)C12CC3CC(CC(C3)C1)C2)NCc1ccco1`, the viability in experiment [1] was 101% (inactive); in experiment [2] it was 98.5% (inactive); in experiment [3], 64.6% (inactive); in experiment [4] (setting [7]) it was 86%; in experiment [4] (setting [8]), 64.6%. In addition, the differential viability (reversal) in experiment [4] (H69AR cells + 2 uM doxorubicin) is -21.4% (inactive). Besides, the inhibition in experiment [5] is -4.16% (inactive); in experiment [6], -3.93% (inactive).
Take `Cc1ccc(CC2SC(=O)NC2=O)cc1Cl` (centres undefined): the viability in experiment [1] was 107% (inactive); in experiment [2] it was 75.8% (inactive); in experiment [3], 92.7% (inactive); in experiment [4] (setting [7]), 88.4%; in experiment [4] (setting [8]), 92.7%. In addition, the differential viability (reversal) in experiment [4] (H69AR cells + 2 uM doxorubicin) was 4.26% (inactive). The inhibition is 3.42% (inactive) in experiment [5] and -2.26% (inactive) in experiment [6].
Regarding `O=C(c1ccc(Cl)cc1)N1CCCOC1`, the viability in experiment [1] was 89% (inactive); in experiment [2], 113% (inactive); in experiment [3], 92% (inactive); in experiment [4] (setting [7]) it was 84.7%; in experiment [4] (setting [8]), 92%. Further, the differential viability (reversal) in experiment [4] (H69AR cells + 2 uM doxorubicin) is 7.33% (inactive). Further, the inhibition was -8.11% (inactive) in experiment [5] and -1.27% (inactive) in experiment [6].
As to `Cc1[nH]c(C(=O)N2CCCCC2)c(C)c1C(=O)NC1CCCCC1`, the viability is 88% (inactive) in experiment [1]; 92.4% (inactive) in experiment [2]; 103% (inactive) in experiment [3]; 84.4% in experiment [4] (setting [7]); 103% in experiment [4] (setting [8]). In experiment [4] (H69AR cells + 2 uM doxorubicin), the differential viability (reversal) was 18.4% (inactive). Moreover, the inhibition in experiment [5] is 1.43% (inactive); in experiment [6], 0.66% (inactive).
As for `O=C(CSc1nccn1Cc1ccccc1)Nc1nccs1`, the viability in experiment [1] was 90% (inactive); in experiment [2] it was 98.6% (inactive); in experiment [3], 108% (inactive); in experiment [4] (setting [7]), 101%; in experiment [4] (setting [8]) it was 108%. Also, the differential viability (reversal) in experiment [4] (H69AR cells + 2 uM doxorubicin) is 6.88% (inactive). Moreover, the results for the inhibition in experiment [5] and in experiment [6] were -0.26% (inactive) and 1.48% (inactive), respectively.
For `Cc1cc(=O)n2nc(N3CCCC(C(=O)N4CCN(C)CC4)C3)sc2n1` (centres undefined), the viability is 110% (inactive) in experiment [1]; 101% (inactive) in experiment [2]; 95.7% (inactive) in experiment [3]; 88.7% in experiment [4] (setting [7]); 95.7% in experiment [4] (setting [8]). Further, the differential viability (reversal) in experiment [4] (H69AR cells + 2 uM doxorubicin) is 7.05% (inactive). For the same compound, the figures for the inhibition in experiment [5] and in experiment [6] were -5.81% (inactive) and -5.09% (inactive), respectively.
